Experimental data from ChEMBL document CHEMBL1154290, “Synthesis and in vitro autoradiographic evaluation of a novel high-affinity radioiodinated ligand for imaging brain cannabinoid subtype-1 receptors” (Bioorg Med Chem Lett, 2009).
pKi: −log10 of the molar value. Values belong to the compound of their own block, whether it stands above or below them.

How the values were obtained:
[1] = biological target: 5-hydroxytryptamine receptor 2A (Homo sapiens) (UniProt P28223); experiment: Displacement of [3H]Ketanserin from 5HT2A (receptor) at 10 uM by scintillation counting; conditions: tested as the 125I-labelled form
5-hydroxytryptamine receptor 2A (Homo sapiens), sequence (P28223 whole entry): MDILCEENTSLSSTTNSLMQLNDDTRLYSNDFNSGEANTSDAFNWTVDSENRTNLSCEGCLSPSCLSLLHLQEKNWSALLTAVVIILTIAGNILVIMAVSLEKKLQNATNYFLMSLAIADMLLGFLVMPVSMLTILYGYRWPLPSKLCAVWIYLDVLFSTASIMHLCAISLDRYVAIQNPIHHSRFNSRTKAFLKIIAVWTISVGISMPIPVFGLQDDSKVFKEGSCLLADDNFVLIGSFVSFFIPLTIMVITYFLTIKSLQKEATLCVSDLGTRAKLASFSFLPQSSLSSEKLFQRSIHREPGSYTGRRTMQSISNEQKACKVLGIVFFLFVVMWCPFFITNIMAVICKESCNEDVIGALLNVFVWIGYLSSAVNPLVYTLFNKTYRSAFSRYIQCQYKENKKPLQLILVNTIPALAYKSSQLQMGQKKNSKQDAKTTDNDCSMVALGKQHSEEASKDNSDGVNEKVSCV
Procedure, shortened: (§1)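 Receptor-panel selectivity screen: test ligand at a single 10 μM concentration. Each site is assayed by inhibition of binding of its radioligand, read out as percent inhibition (n = 4).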

[2] = biological target: 5-hydroxytryptamine receptor 5A (Homo sapiens) (UniProt P47898); experiment: Displacement of [3H]LSD from 5HT5A (receptor) at 10 uM by scintillation counting; conditions: tested as the 125I-labelled form; procedure, shortened: as §1
[3] = biological target: Beta-3 adrenergic receptor (Homo sapiens) (UniProt P13945); experiment: Displacement of [125I]Iodopindolol from beta3 adrenergic receptor at 10 uM by scintillation counting; conditions: tested as the 125I-labelled form
[4] = biological target: D(3) dopamine receptor (Homo sapiens) (UniProt P35462); experiment: Displacement of [3H]N-methylspiperone from dopamine D 3 ( receptor) at 10 uM by scintillation counting; conditions: tested as the 125I-labelled form; procedure, shortened: as §1
[5] = biological target: D(1A) dopamine receptor (Homo sapiens) (UniProt P21728); experiment: Displacement of [3H]SCH233930 from dopamine D 1 ( receptor) at 10 uM by scintillation counting; conditions: tested as the 125I-labelled form; procedure, shortened: as §1
D(1A) dopamine receptor (Homo sapiens), sequence (P21728 whole entry): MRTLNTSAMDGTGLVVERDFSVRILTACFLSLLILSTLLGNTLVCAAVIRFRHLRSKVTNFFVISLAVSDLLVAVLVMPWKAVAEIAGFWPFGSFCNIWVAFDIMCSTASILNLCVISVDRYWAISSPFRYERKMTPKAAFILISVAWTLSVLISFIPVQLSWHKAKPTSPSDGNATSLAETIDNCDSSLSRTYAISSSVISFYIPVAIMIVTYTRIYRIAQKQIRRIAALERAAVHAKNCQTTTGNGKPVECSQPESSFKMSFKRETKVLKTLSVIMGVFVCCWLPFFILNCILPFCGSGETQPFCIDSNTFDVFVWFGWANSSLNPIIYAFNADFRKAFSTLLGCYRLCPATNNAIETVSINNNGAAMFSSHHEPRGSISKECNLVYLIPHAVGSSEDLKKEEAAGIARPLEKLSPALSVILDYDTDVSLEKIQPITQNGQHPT

[6] = biological target: Muscarinic acetylcholine receptor M2 (Homo sapiens) (UniProt P08172); experiment: Displacement of [3H]QNB from Muscarinic acetylcholine receptor M2 at 10 uM by scintillation counting; conditions: tested as the 125I-labelled form; procedure, shortened: as §1
[7] = biological target: Histamine H2 receptor (Homo sapiens) (UniProt P25021); experiment: Displacement of [3H]Pyrilamine from histamine H2 (receptor) at 10 uM by scintillation counting; conditions: tested as the 125I-labelled form; procedure, shortened: as §1
[8] = biological target: Histamine H4 receptor (Homo sapiens) (UniProt Q9H3N8); experiment: Displacement of [3H]Histamine from histamine H4 (receptor) at 10 uM by scintillation counting; conditions: tested as the 125I-labelled form; procedure, shortened: as §1
[9] = biological target: Delta-type opioid receptor (Homo sapiens) (UniProt P41143); experiment: Displacement of [3H]DADLE from delta opioid receptor at 10 uM by scintillation counting; conditions: tested as the 125I-labelled form; procedure, shortened: as §1
Delta-type opioid receptor (Homo sapiens), sequence (P41143 whole entry): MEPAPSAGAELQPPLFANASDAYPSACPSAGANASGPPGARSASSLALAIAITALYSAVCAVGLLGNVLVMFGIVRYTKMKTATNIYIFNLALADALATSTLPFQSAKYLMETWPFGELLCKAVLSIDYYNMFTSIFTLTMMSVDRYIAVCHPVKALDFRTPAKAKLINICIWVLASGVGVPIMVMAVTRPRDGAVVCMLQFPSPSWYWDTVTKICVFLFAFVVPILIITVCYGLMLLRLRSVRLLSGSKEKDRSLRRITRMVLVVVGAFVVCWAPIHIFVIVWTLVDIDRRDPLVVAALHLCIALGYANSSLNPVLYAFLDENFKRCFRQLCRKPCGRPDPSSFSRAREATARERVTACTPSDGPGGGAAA

[10] = biological target: Alpha-2B adrenergic receptor (Homo sapiens) (UniProt P18089); experiment: Displacement of [3H]Clonidine from alpha-2B adrenergic receptor at 10 uM by scintillation counting; conditions: tested as the 125I-labelled form; procedure, shortened: as §1
[11] = biological target: Histamine H3 receptor (Homo sapiens) (UniProt Q9Y5N1); experiment: Displacement of [3H]alpha-methylhistamine from histamine H3 (receptor) at 10 uM by scintillation counting; conditions: tested as the 125I-labelled form; procedure, shortened: as §1
[12] = biological target: Alpha-2A adrenergic receptor (Homo sapiens) (UniProt P08913); experiment: Displacement of [3H]Clonidine from alpha-2A adrenergic receptor at 10 uM by scintillation counting; conditions: tested as the 125I-labelled form; procedure, shortened: as §1
[13] = biological target: 5-hydroxytryptamine receptor 2B (Homo sapiens) (UniProt P41595); experiment: Displacement of [3H]LSD from 5HT2B (receptor) at 10 uM by scintillation counting; conditions: tested as the 125I-labelled form; procedure, shortened: as §1
[14] = Displacement of [3H]DTG from […] opioid receptor at 10 uM by scintillation counting; conditions: tested as the 125I-labelled form; procedure, shortened: as §1
[15] = biological target: Histamine H1 receptor (Homo sapiens) (UniProt P35367); experiment: Displacement of [3H]Pyrilamine from histamine H1 (receptor) at 10 uM by scintillation counting; conditions: tested as the 125I-labelled form; procedure, shortened: as §1
Histamine H1 receptor (Homo sapiens), sequence (P35367 whole entry): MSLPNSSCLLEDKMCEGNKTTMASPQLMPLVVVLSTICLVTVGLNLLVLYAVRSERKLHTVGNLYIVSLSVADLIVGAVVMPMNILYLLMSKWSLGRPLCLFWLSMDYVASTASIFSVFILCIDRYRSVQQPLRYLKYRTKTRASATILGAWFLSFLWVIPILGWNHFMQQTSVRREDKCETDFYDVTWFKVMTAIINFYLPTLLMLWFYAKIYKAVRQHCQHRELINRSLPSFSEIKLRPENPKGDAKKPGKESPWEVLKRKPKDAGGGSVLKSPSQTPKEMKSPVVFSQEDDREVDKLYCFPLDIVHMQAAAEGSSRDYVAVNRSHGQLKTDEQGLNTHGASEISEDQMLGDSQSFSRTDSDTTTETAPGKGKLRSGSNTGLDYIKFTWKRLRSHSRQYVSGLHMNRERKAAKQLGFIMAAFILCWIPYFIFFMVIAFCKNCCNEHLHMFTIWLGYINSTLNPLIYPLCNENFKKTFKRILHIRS

[16] = biological target: 5-hydroxytryptamine receptor 7 (Homo sapiens) (UniProt P34969); experiment: Displacement of [3H]LSD from 5HT7 (receptor) at 10 uM by scintillation counting; conditions: tested as the 125I-labelled form; procedure, shortened: as §1
5-hydroxytryptamine receptor 7 (Homo sapiens), sequence (P34969 whole entry): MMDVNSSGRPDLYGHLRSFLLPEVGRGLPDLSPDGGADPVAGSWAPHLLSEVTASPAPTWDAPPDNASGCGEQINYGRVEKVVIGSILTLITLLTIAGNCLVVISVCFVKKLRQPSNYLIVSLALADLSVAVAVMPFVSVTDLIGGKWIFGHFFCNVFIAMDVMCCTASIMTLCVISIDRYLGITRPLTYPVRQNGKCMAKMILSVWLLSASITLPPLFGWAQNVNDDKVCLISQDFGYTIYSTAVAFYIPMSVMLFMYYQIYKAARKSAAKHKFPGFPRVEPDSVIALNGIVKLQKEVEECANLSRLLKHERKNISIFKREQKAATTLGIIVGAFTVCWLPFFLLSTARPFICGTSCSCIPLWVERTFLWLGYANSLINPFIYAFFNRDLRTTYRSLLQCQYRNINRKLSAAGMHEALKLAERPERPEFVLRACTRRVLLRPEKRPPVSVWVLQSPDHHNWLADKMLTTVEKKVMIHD

[17] = biological target: 5-hydroxytryptamine receptor 2C (Homo sapiens) (UniProt P28335); experiment: Displacement of [3H]Mesulergine from 5HT2C (receptor) at 10 uM by scintillation counting; conditions: tested as the 125I-labelled form; procedure, shortened: as §1
5-hydroxytryptamine receptor 2C (Homo sapiens), sequence (P28335 whole entry): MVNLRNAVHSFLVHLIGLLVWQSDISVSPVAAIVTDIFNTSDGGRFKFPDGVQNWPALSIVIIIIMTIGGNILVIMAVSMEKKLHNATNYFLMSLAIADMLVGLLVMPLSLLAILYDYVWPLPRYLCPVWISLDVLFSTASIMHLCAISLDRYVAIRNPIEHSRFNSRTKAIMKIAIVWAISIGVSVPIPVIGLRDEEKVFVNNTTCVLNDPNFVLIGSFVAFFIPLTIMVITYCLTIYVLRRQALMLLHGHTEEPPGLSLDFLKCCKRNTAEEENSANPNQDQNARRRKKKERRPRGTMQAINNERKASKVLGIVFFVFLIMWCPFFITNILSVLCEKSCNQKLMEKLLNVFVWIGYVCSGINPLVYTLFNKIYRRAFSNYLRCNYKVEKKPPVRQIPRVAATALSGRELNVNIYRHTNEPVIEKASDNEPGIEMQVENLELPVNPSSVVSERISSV

[18] = biological target: Alpha-1A adrenergic receptor (Homo sapiens) (UniProt P35348); experiment: Displacement of [3H]Prazosin from alpha-1A adrenergic receptor at 10 uM by scintillation counting; conditions: tested as the 125I-labelled form; procedure, shortened: as §1
Alpha-1A adrenergic receptor (Homo sapiens), sequence (P35348 whole entry): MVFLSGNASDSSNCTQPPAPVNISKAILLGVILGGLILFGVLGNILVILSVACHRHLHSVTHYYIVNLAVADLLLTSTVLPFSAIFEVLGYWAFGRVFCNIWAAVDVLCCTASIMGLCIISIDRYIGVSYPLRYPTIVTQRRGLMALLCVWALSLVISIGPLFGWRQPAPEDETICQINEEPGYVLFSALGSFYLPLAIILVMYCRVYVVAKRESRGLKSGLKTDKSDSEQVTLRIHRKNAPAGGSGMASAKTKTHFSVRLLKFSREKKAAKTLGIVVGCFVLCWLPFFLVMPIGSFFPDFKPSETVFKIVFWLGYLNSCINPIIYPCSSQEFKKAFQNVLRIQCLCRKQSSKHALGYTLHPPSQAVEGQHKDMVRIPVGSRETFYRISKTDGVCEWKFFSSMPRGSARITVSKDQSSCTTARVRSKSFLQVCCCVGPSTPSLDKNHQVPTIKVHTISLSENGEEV

[19] = biological target: 5-hydroxytryptamine receptor 3A (Homo sapiens) (UniProt P46098); experiment: Displacement of [3H]LY278584 from 5HT3 (receptor) at 10 uM by scintillation counting; conditions: tested as the 125I-labelled form; procedure, shortened: as §1
5-hydroxytryptamine receptor 3A (Homo sapiens), sequence (P46098 whole entry): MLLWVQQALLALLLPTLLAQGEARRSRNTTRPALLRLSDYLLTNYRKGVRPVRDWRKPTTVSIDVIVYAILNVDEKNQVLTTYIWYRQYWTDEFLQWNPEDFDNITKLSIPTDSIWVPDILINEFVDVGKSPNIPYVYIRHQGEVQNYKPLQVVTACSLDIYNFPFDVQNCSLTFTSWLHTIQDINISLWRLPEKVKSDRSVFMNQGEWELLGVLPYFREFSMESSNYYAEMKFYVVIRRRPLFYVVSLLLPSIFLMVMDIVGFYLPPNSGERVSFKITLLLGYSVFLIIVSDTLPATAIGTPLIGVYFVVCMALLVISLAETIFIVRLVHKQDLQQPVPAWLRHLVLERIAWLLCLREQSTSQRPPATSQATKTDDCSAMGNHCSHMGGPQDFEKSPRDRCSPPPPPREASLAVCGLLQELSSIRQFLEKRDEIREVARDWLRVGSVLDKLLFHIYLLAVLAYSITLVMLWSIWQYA

[20] = biological target: Sodium-dependent serotonin transporter (Homo sapiens) (UniProt P31645); experiment: Displacement of [3H]Citalopram from SERT at 10 uM by scintillation counting; conditions: tested as the 125I-labelled form; procedure, shortened: as §1
[21] = biological target: Vasopressin V1b receptor (Homo sapiens) (UniProt P47901); experiment: Displacement of [3H]vasopressin from vasopressin1B receptor at 10 uM by scintillation counting; conditions: tested as the 125I-labelled form; procedure, shortened: as §1
[22] = biological target: 5-hydroxytryptamine receptor 1D (Homo sapiens) (UniProt P28221); experiment: Displacement [3H]GR127543 from 5HT1D (receptor) at 10 uM by scintillation counting; conditions: tested as the 125I-labelled form; procedure, shortened: as §1
[23] = biological target: Beta-1 adrenergic receptor (Homo sapiens) (UniProt P08588); experiment: Displacement of [125I]Iodopindolol from beta-1 adrenergic receptor at 10 uM by scintillation counting; conditions: tested as the 125I-labelled form
[24] = biological target: 5-hydroxytryptamine receptor 6 (Homo sapiens) (UniProt P50406); experiment: Displacement of [3H]LSD from 5HT6 (receptor) at 10 uM by scintillation counting; conditions: tested as the 125I-labelled form; procedure, shortened: as §1
[25] = biological target: D(2) dopamine receptor (Homo sapiens) (UniProt P14416); experiment: Displacement of [3H]N-methylspiperone from dopamine D 2( receptor) at 10 uM by scintillation counting; conditions: tested as the 125I-labelled form; procedure, shortened: as §1
[26] = biological target: 5-hydroxytryptamine receptor 1B (Homo sapiens) (UniProt P28222); experiment: Displacement [3H]GR127543 from 5HT1B (receptor) at 10 uM by scintillation counting; conditions: tested as the 125I-labelled form; procedure, shortened: as §1
[27] = biological target: 5-hydroxytryptamine receptor 2C (Homo sapiens) (UniProt P28335); experiment: Inhibition of radioligand binding to 5HT1C (receptor) at 10 uM; conditions: tested as the 125I-labelled form; procedure, shortened: as §1
[28] = biological target: Muscarinic acetylcholine receptor M4 (Homo sapiens) (UniProt P08173); experiment: Displacement of [3H]QNB from Muscarinic acetylcholine receptor M4 at 10 uM by scintillation counting; conditions: tested as the 125I-labelled form; procedure, shortened: as §1
[29] = biological target: Sigma non-opioid intracellular receptor 1 (Homo sapiens) (UniProt Q99720); experiment: Displacement of [3H]Pentazocine from sigma1 opioid receptor at 10 uM by scintillation counting; conditions: tested as the 125I-labelled form; procedure, shortened: as §1
Sigma non-opioid intracellular receptor 1 (Homo sapiens), sequence (Q99720 whole entry): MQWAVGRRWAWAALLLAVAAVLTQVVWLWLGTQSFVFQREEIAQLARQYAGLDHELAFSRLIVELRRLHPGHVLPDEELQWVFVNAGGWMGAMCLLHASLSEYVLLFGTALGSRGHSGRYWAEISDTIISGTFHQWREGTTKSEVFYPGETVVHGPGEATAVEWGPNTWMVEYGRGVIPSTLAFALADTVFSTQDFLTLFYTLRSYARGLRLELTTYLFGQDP

[30] = biological target: 5-hydroxytryptamine receptor 1E (Homo sapiens) (UniProt P28566); experiment: Displacement of [3H]5-HT from 5HT1E (receptor) at 10 uM by scintillation counting; conditions: tested as the 125I-labelled form; procedure, shortened: as §1
5-hydroxytryptamine receptor 1E (Homo sapiens), sequence (P28566 whole entry): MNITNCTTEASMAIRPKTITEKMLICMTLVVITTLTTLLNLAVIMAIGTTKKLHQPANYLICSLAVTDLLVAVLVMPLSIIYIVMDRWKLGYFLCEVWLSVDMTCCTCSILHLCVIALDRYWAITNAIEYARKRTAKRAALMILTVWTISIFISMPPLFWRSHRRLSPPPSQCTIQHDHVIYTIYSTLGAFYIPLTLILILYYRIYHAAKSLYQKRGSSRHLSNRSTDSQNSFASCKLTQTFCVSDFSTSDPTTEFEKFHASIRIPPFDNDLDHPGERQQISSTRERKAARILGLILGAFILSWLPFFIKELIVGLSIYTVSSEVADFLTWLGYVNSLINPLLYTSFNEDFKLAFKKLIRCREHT

[31] = biological target: Muscarinic acetylcholine receptor M3 (Homo sapiens) (UniProt P20309); experiment: Displacement of [3H]QNB from Muscarinic acetylcholine receptor M3 at 10 uM by scintillation counting; conditions: tested as the 125I-labelled form; procedure, shortened: as §1
[32] = biological target: Vasopressin V1a receptor (Homo sapiens) (UniProt P37288); experiment: Displacement of [3H]vasopressin from vasopressin1A receptor at 10 uM by scintillation counting; conditions: tested as the 125I-labelled form; procedure, shortened: as §1
[33] = biological target: Muscarinic acetylcholine receptor M1 (Homo sapiens) (UniProt P11229); experiment: Displacement of [3H]QNB from Muscarinic acetylcholine receptor M1 at 10 uM by scintillation counting; conditions: tested as the 125I-labelled form; procedure, shortened: as §1
[34] = biological target: Alpha-1B adrenergic receptor (Homo sapiens) (UniProt P35368); experiment: Displacement of [3H]Prazosin from alpha-1B adrenergic receptor at 10 uM by scintillation counting; conditions: tested as the 125I-labelled form; procedure, shortened: as §1
[35] = biological target: Muscarinic acetylcholine receptor M5 (Homo sapiens) (UniProt P08912); experiment: Displacement of [3H]QNB from Muscarinic acetylcholine receptor M5 at 10 uM by scintillation counting; conditions: tested as the 125I-labelled form; procedure, shortened: as §1
[36] = biological target: Sodium-dependent noradrenaline transporter (Homo sapiens) (UniProt P23975); experiment: Displacement of [3H]Nisoxetine from NET at 10 uM by scintillation counting; conditions: tested as the 125I-labelled form; procedure, shortened: as §1
Sodium-dependent noradrenaline transporter (Homo sapiens), sequence (P23975 whole entry): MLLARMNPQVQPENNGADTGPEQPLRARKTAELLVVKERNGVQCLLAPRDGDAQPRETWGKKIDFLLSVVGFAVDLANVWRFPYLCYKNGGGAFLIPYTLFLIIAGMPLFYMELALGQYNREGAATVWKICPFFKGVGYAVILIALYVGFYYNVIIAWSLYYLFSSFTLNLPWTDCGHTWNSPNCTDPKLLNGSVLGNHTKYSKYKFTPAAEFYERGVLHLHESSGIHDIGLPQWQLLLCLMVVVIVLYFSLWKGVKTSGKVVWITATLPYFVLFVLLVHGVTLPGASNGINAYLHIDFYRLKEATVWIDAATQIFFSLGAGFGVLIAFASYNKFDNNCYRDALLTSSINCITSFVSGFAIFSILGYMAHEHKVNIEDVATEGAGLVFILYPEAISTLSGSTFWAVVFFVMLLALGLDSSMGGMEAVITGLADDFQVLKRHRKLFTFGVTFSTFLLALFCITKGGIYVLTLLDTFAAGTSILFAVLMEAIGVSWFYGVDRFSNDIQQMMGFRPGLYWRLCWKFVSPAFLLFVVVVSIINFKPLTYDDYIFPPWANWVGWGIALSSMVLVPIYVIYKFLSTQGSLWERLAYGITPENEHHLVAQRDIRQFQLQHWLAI

[37] = biological target: D(4) dopamine receptor (Homo sapiens) (UniProt P21917); experiment: Displacement of [3H]N-methylspiperone from dopamine D 4 ( receptor) at 10 uM by scintillation counting; conditions: tested as the 125I-labelled form; procedure, shortened: as §1
[38] = biological target: Vasopressin V2 receptor (Homo sapiens) (UniProt P30518); experiment: Displacement of [3H]vasopressin from vasopressin2 receptor at 10 uM by scintillation counting; conditions: tested as the 125I-labelled form; procedure, shortened: as §1
[39] = biological target: Beta-2 adrenergic receptor (Homo sapiens) (UniProt P07550); experiment: Displacement of [125I]Iodopindolol from beta2 adrenergic receptor at 10 uM by scintillation counting; conditions: tested as the 125I-labelled form
Mu-type opioid receptor = Mu-type opioid receptor (Homo sapiens, UniProt P35372); experiment: Displacement of [3H]DAMGO from mu opioid at 10 uM by scintillation counting
[40] = biological target: Alpha-2C adrenergic receptor (Homo sapiens, UniProt P18825); experiment: Displacement of [125I]Iodoclonidine from alpha-2C adrenergic receptor at 10 uM by scintillation counting
Cannabinoid receptor 1 = Cannabinoid receptor 1 (Homo sapiens, UniProt P21554)
Translocator protein = Translocator protein (Homo sapiens, UniProt P30536); experiment: Displacement of [3H]PK11195 from TSPO at 10 uM by scintillation counting
[41] = biological target: 5-hydroxytryptamine receptor 1A (Homo sapiens, UniProt P08908); experiment: Displacement of [3H]8OH-DPAT from 5HT1A receptor at 10 uM by scintillation counting
Cannabinoid receptor 2 = Cannabinoid receptor 2 (Homo sapiens, UniProt P34972); experiment: Displacement of [3H]CP-55940 from CB2 receptor by scintillation counting
Procedure, shortened: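 CB2 affinity given as Ki from radioligand displacement, reported as mean ± SD of three determinations.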

[42] = biological target: Kappa-type opioid receptor (Homo sapiens, UniProt P41145); experiment: Displacement of [3H]U69593 from kappa opioid receptor at 10 uM by scintillation counting

inhibition [1]: < 50% | inhibition [2]: < 50% | inhibition [3]: < 50% | inhibition [4]: < 50% | inhibition [5]: < 50% | inhibition [6]: < 50% | inhibition [7]: < 50% | inhibition [8]: < 50% | inhibition [9]: < 50% | inhibition [10]: < 50% | inhibition [11]: < 50% | inhibition [12]: < 50% | inhibition [13]: < 50% | inhibition [14]: < 50% | inhibition [15]: < 50% | inhibition [16]: < 50% | inhibition [17]: < 50% | inhibition [18]: < 50% | inhibition [19]: < 50% | inhibition [20]: < 50% | inhibition [21]: < 50% | inhibition [22]: < 50% | inhibition [23]: < 50% | inhibition [24]: < 50% | inhibition [25]: < 50% | inhibition [26]: < 50% | inhibition [27]: < 50% | inhibition [28]: < 50% | inhibition [29]: < 50% | inhibition [30]: < 50% | inhibition [31]: < 50% | inhibition [32]: < 50% | inhibition [33]: < 50% | inhibition [34]: < 50% | inhibition [35]: < 50% | inhibition [36]: < 50% | inhibition [37]: < 50% | inhibition [38]: < 50% | inhibition [39]: < 50%
SMILES: COc1ccc(-c2c(C#N)c(C(=O)NN3CCCCC3)nn2-c2ccccc2I)cc1

pKi (Mu-type opioid receptor): 5.83 | pKi [40]: < 5.00 | pKi (Cannabinoid receptor 1): 8.47 | pKi (Translocator protein): 5.50 | pKi [41]: 7.03 | pKi (Cannabinoid receptor 2): 6.26 | pKi [42]: 5.83
SMILES: COc1ccc(-c2c(C#N)c(C(=O)NN3CCCCC3)nn2-c2ccccc2[125I])cc1
